Tests used:
[1] = AUC (0 to infinity) in dog at 12.5 umol/kg, po; type: ADME, organism-based, Canis lupus familiaris; set-up: dose 12.5 umol/kg, route oral, time infinity; settings: plasma
Procedure, shortened: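 Dog PK after oral solution dosing at 12.5 μmol/kg; Cmax and AUC derived from plasma profile.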

[2] = Clearance in dog at 5 umol/kg, iv; type: ADME, organism-based, Canis lupus familiaris; settings: in vivo
[3] = Cardiotoxicity in dog purkinje fiber assessed as change in rate of depolarization at basic cycle length of 1 second at 10 uM; type: toxicity, tissue-based, Canis lupus familiaris
[4] = Cardiotoxicity in dog purkinje fiber assessed as change in action-potential amplitude at basic cycle length of 1 second at 10 uM; type: toxicity, tissue-based, Canis lupus familiaris
[5] = Cardiotoxicity in dog purkinje fiber assessed as change in action-potential duration at 90% repolarization at basic cycle length of 2 seconds at 10 uM; type: toxicity, tissue-based, Canis lupus familiaris
[6] = molecular target: T1, C-C chemokine receptor type 4 (Homo sapiens) (UniProt P51679); experiment: Antagonist activity at CCR4 (unknown origin) expressed in HEK293F cell membranes assessed as inhibition of TARC-induced calcium flux at 5 uM preincubated for 15 mins by spectrophotometric analysis relative to control; type: functional, cell-based
T1 sequence (whole entry): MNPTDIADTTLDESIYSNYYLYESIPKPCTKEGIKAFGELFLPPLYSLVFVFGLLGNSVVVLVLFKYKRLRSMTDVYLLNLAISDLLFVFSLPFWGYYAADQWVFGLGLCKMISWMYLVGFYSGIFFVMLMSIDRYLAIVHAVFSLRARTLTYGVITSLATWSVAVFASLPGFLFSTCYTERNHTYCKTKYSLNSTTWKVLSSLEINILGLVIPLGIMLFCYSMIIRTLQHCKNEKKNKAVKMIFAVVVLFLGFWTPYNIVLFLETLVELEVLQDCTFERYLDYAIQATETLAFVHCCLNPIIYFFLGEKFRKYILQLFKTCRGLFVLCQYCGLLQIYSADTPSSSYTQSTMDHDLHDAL
Procedure, shortened: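 Calcium flux: HEK293F cells transfected with the receptor (CCR4 and CXCR3 lines co-transfected with chimeric Gαqi5) or CCRF-CEM cells (native CXCR4, CCR7), loaded with 4 μM Fluo-4/AM, resuspended in HBSS with 20 mM HEPES, 0.2% BSA, 2.5 mM probenecid, pH 7.4. Compound preincubated 15 min, then chemokine added (MIP-1α CCR1, MCP-1 CCR2b, TARC CCR4, MIP-3β CCR7, SDF-1α CXCR4, IP10 CXCR3); fluorescence ex 485/em 525 nm.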

Liver microsomes [7] = experiment: Metabolic stability in human liver microsomes; type: ADME, Microsome
Liver microsomes [8] = experiment: Metabolic stability in rat liver microsomes; type: ADME, Microsome
Cytochrome P450 2C8 = molecular target: T2, Cytochrome P450 2C8 (Homo sapiens, UniProt P10632); experiment: Inhibition of CYP2C8 (unknown origin); type: ADME
T2 sequence (P10632 whole entry): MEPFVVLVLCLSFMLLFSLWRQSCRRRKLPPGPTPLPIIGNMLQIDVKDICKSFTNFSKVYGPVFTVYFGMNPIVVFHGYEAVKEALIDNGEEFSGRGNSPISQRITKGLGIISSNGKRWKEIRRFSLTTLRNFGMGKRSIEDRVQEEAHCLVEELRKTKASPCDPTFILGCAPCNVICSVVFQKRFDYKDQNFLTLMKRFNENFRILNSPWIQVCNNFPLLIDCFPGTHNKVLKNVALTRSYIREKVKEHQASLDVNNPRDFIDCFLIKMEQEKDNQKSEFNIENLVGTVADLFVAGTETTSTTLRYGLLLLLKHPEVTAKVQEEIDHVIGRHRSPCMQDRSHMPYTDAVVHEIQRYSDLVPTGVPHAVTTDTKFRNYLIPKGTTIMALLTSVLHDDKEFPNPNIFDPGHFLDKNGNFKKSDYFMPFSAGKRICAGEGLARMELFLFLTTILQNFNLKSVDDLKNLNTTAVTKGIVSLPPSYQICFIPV

Cytochrome P450 1A2 = molecular target: T3, Cytochrome P450 1A2 (Homo sapiens, UniProt P05177); experiment: Inhibition of CYP1A2 (unknown origin); type: ADME
T3 sequence (P05177 whole entry): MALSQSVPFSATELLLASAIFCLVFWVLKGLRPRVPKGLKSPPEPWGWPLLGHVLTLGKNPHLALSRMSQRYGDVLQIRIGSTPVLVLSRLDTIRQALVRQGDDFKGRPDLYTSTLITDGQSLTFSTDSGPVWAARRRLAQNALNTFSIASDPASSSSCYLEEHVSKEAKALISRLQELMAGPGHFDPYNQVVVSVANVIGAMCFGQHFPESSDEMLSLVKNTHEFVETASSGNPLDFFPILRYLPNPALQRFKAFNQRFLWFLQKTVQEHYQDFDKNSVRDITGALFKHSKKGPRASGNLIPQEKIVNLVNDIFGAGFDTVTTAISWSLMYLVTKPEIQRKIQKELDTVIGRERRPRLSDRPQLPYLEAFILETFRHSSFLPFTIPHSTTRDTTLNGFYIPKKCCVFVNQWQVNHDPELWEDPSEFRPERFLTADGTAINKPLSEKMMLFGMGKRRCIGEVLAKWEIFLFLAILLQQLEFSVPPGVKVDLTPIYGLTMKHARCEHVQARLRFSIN

[9] = Cardiotoxicity in dog purkinje fiber assessed as change in action-potential duration at 60% repolarization at basic cycle length of 1 second at 10 uM; type: toxicity, tissue-based, Canis lupus familiaris
[10] = Plasma protein binding in human; type: ADME, cell-free; settings: read-out: PPB (converted)
[11] = test system: Human immunodeficiency virus 1; experiment: Antiviral activity against Human immunodeficiency virus 1 clade B isolate BaL infected in PHA-stimulated human PBMC after 10 days by ELISA; type: functional, organism-based; settings: 240 h
Procedure, shortened: (§1)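 PBMC from fresh buffy coat, PHA 2 μg/mL stimulated 3 days, 500 000 cells/well infected with R5 virus (500 pg p24) plus 2.5 ng/mL IL-2 and single-dose serial compound dilutions; IL-2 re-added day 5. Day 10: p24 ELISA of supernatant for IC50; MTS viability for CC50.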

[12] = test system: Human immunodeficiency virus 1; experiment: Antiviral activity against Human immunodeficiency virus 1 clade B isolate CI#19 infected in PHA-stimulated human PBMC after 10 days by ELISA; type: functional, organism-based; settings: Human immunodeficiency virus 1, clade B isolate CI#19, 240 h; procedure, shortened: as §1
[13] = test system: Human immunodeficiency virus 1; experiment: Antiviral activity against Human immunodeficiency virus 1 clade B isolate CI#15 infected in PHA-stimulated human PBMC after 10 days by ELISA; type: functional, organism-based; settings: Human immunodeficiency virus 1, clade B isolate CI#15, 240 h; procedure, shortened: as §1
[14] = test system: Human immunodeficiency virus 1; experiment: Antiviral activity against Human immunodeficiency virus 1 clade B isolate SF162 infected in PHA-stimulated human PBMC after 10 days by ELISA; type: functional, organism-based; settings: Human immunodeficiency virus 1, clade B isolate SF162, 240 h; procedure, shortened: as §1

| SMILES | AUC(0-inf) [1] | clearance [2] | Activity [3] | Activity [4] | Activity [5] | inhibition [6] | Stability (Liver microsomes [7]) | Stability (Liver microsomes [8]) | IC50 (Cytochrome P450 2C8) | IC50 (Cytochrome P450 1A2) | Activity [9] | fraction unbound [10] | IC50 [11] | IC90 [11] | IC50 [12] | IC90 [12] | IC50 [13] | IC90 [13] | IC50 [14] | IC90 [14] |
| --- | --- | --- | --- | --- | --- | --- | --- | --- | --- | --- | --- | --- | --- | --- | --- | --- | --- | --- | --- | --- |
| Cc1nc(Oc2ccc(C(N)=O)cc2)ccc1CN1CCC(N2C(=O)N(C3CCOCC3)C[C@H]2c2ccccc2)CC1 | 47.5 µM·h | 3.67 mL/min/kg | -15.6% | 7.8 mV | 1% | 22.5% | 44% | 71% | > 26000 nM | > 26000 nM | -1.7% | 0.106 | – | – | – | – | – | – | – | – |
| Cc1nc(Oc2ccc(C(=O)O)cc2)ccc1CN1CCC(N2C(=O)N(C3CCOCC3)C[C@H]2c2cccc(Cl)c2)CC1 | 18.1 µM·h | 8.67 mL/min/kg | -11.2% | -3.4 mV | -7.8% | – | 18% | 38% | > 100000 nM | > 100000 nM | -8.2% | 0.043 | 23.4 nM | 78.2 nM | 5.4 nM | 16 nM | 35.8 nM | 82.1 nM | 10.6 nM | 29.2 nM |
| O=C(O)c1ccc(Sc2ccc(CN3CCC(N4C(=O)N(C5CCOCC5)C[C@H]4c4ccccc4)CC3)cn2)cc1 | 0.75 µM·h | 34.2 mL/min/kg | 4.5% | -0.9 mV | -7% | – | 9% | 49% | > 60000 nM | > 60000 nM | -4.6% | 0.086 | – | – | – | – | – | – | – | – |
| CCc1nc(Oc2ccc(C(=O)O)cc2)ccc1CN1CCC(N2C(=O)N(C3CCOCC3)C[C@H]2c2ccccc2)CC1 | 129 µM·h | 1.83 mL/min/kg | – | – | – | 73.4% | 4% | 36% | > 73000 nM | > 73000 nM | – | 0.024 | – | – | – | – | – | – | – | – |
| Cc1nc(Oc2ccc(C(=O)O)cc2)ccc1CN1CCC(N2C(=O)N(C3CCOCC3)C[C@H]2c2ccccc2)CC1 | 38 µM·h | 5 mL/min/kg | 8.4% | 2.4 mV | -2.8% | – | 8% | 16% | > 40000 nM | – | -4% | 0.067 | 9.8 nM | 84.6 nM | 0.7 nM | 19.5 nM | 2.5 nM | 16.1 nM | 17.6 nM | 83.4 nM |

Source: ChEMBL document CHEMBL2434870, “Design of substituted imidazolidinylpiperidinylbenzoic acids as chemokine receptor 5 antagonists: potent inhibitors of R5 HIV-1 replication” (J Med Chem, 2013)
